22 compounds from ChEMBL document CHEMBL1138033, “S-alkylated homocysteine derivatives: new inhibitors of human betaine-homocysteine S-methyltransferase” (J Med Chem, 2006) can be followed below.

Molecules are shown by their SMILES.

Assay [1] has as its target T1, Betaine--homocysteine S-methyltransferase 1 (Homo sapiens) (UniProt Q93088).
T1 sequence (whole entry): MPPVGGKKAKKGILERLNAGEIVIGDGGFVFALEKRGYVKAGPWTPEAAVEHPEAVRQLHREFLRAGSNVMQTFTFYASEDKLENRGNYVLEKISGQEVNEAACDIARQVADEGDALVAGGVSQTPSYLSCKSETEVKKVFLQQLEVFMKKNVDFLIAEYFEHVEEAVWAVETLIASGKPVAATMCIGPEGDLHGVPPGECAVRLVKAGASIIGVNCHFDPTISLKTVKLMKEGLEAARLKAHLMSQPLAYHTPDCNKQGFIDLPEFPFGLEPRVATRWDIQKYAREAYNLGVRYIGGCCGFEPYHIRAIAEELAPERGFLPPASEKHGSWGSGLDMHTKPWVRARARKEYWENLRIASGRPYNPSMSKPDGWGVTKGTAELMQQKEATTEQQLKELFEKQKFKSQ
The assay is described as follows: Inhibition of human BHMT at 20 uM. Summed up:
(§1)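 Recombinant human BHMT (0.2 µM) premixed with inhibitor, then 100 µM D,L-homocysteine and 250 µM N-methyl-¹⁴C-betaine (0.05 µCi) added; 50 mM K-phosphate pH 7.5, 10 mM β-mercaptoethanol, 37°C for 30 min. Radiolabel incorporation read against enzyme-free blanks; triplicates, percent relative to no-inhibitor control.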

The target of assay [2] is T1, Betaine--homocysteine S-methyltransferase 1 (Homo sapiens). Briefly: Inhibition of human BHMT at 1 uM. Summed up:
as §1

Assay [3] concerns the target T2, Betaine--homocysteine S-methyltransferase 1 (Homo sapiens, UniProt Q93088).
T2 sequence (Q93088 whole entry): T1 sequence (whole entry)
Briefly: Inhibition of human BHMT. Summed up:
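Recombinant human BHMT (0.2 µM) mixed with inhibitor at ten concentrations, then 1 mM D,L-homocysteine and 2 mM betaine (¹⁴C-methyl labelled, 0.15 µCi) added in 50 mM K-phosphate pH 7.5 with 10 mM β-mercaptoethanol; 30 min at 37°C. Enzyme-free blanks subtracted. IC50 by nonlinear regression; points in duplicate, three independent assays.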

Take `NC(CCSCCOCP(=O)(O)O)C(=O)O` (racemic): in assay [1], the inhibition – broadly, the relative decrease from the control value, in per cent – was 25.5%.
As for `N[C@@H](CSCCCCC(=O)O)C(=O)O`, in assay [1], the inhibition was determined as 0%.
`NC(CCSSCCC(N)C(=O)O)C(=O)O` (stereo not given) came in with an inhibition in assay [1] of 0%.
For the compound `NC(CC[S+]([O-])CCCCC(=O)O)C(=O)O` (racemic), the inhibition in assay [1] stood at 97.3%; in assay [2] it was 67.8%. In addition, in assay [3], the midpoint of inhibition, the IC50, lay at 5 µM.
Turning to `NC(CCSCc1ccc(CC(=O)O)cc1)C(=O)O` (racemic), the inhibition in assay [1] came to 10.1%.
In assay [1], `NC(CCSCC(=O)NCP(=O)(O)O)C(=O)O` (racemic) returned an inhibition of 8.8%.
Same read-out and setting: the same measure for `NC(CCSCCCC(=O)O)C(=O)O` (racemic): 20.1%.
`NC(CC[S+]([O-])CC(N)C(=O)O)C(=O)O` (stereo not given) displayed an inhibition in assay [1] of 9.5%.
Consider `NC(CCSc1cccc(C(=O)O)c1)C(=O)O` (racemic), for which the inhibition in assay [1] was 12.8%.
In assay [1], `NC(CCSc1ccccc1C(=O)O)C(=O)O` (racemic) registered an inhibition of 42.5%.
With `NC(CCSCCCCP(=O)(O)O)C(=O)O` (racemic), the inhibition in assay [1] was found to be 97.8%; in assay [2], 74%. For the same compound, in assay [3], half-maximal inhibition (IC50) was put at 5.7 µM.
For the compound `NC(CCSCCCCC(=O)O)C(=O)O` (racemic), the inhibition is 100% in assay [1] and 98.3% in assay [2].
Take `C=CCSCCC(N)C(=O)O` (racemic): the inhibition in assay [1] amounted to 0%.
Regarding `NC(CCSc1ccc(C(=O)O)cc1)C(=O)O` (racemic), the inhibition was determined as 98.6% in assay [1] and 84.8% in assay [2]. Moreover, it took 7 µM to reach half-maximal inhibition in assay [3] (IC50).
On to `COC(=O)C(N)CCSCC(=O)NCP(=O)(O)O` (racemic), for which the inhibition in assay [1] stood at 0%.
With `NC(CCSCC[S+]([O-])CC(=O)O)C(=O)O` (racemic), the inhibition is 89.8% in assay [1] and 55.3% in assay [2].
Regarding `NC(CCSCCCCCC(=O)O)C(=O)O` (racemic), the inhibition in assay [1] stood at 100%; in assay [2], 99.9%. Moreover, the IC50 (usually the midpoint of a concentration-inhibition curve) in assay [3] stood at 0.2 µM.
For the compound `NC(CCSSCCC(=O)O)C(=O)O` (racemic), the figures for the inhibition in assay [1] and in assay [2] were 30% and 0%, respectively.
For `NC(CCSCCSCC(=O)O)C(=O)O` (racemic), the inhibition is 100% in assay [1] and 96.8% in assay [2]. Besides, the IC50 in assay [3] is 0.096 µM.
Take `CSCSCCC(N)C(=O)O` (racemic): the inhibition in assay [1] was 20.5%.
The same measure, in the same setting: the value for `NC(CCSCC(N)C(=O)O)C(=O)O` (stereo not given) was 18.8%; that for `NC(CCS(=O)(=O)CCCCC(=O)O)C(=O)O` (racemic) was 28.8%.
